Assay results as given in ChEMBL document CHEMBL1142964, “Synthesis and biological evaluation of [18F]bicalutamide, 4-[76Br]bromobicalutamide, and 4-[76Br]bromo-thiobicalutamide as non-steroidal androgens for prostate cancer imaging” (J Med Chem, 2007).

Assays:
[1] = Biodistribution in prostate of iv dosed CWR22 tumor bearing mouse with 17alpha-methyltestosterone-induced androgen block after 90 min; type: ADME, organism-based, Prostate gland; settings: human, read-out: Drug uptake
Summary of the method: (§1)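 Mature male mice (25 g) bearing flank CWR22 prostate tumors received DES (0.2 mg in 0.1 mL sesame oil, sc) 24 and 3 h before the tracer. 76Br-tracer, 6 µCi/animal in 10% ethanol-saline, was given iv by tail vein. Mice were killed at 30 or 90 min. Block set was co-injected with 8 µg 17α-methyltestosterone. Five animals per point. Results are %ID/g.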

Liver = assay: Biodistribution in liver of iv dosed testis-intact Sprague-Dawley rat after 18 hrs block; type: ADME, organism-based; settings: in vivo
Summary of the method: (§2)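 76Br-tracer in 10% ethanol-saline, given iv by tail vein to mature male Sprague-Dawley rats (250 g) castrated 7 days before. Doses were 4 µCi/animal (1 h) and 7 µCi/animal (18 h). Block group used testes-intact rats, with the AR saturated by endogenous androgen. Five animals per group. Tissues were excised, weighed, saline-washed, blotted and counted. %ID/g was taken against injected-dose standards.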

[2] = Biodistribution in prostate of iv dosed Sprague-Dawley rat after 18 hrs; type: ADME, organism-based, Prostate gland; settings: read-out: Drug uptake; summary of the method: as §2
[3] = Biodistribution in muscle of iv dosed CWR22 tumor bearing mouse with 17alpha-methyltestosterone-induced androgen block after 90 min; type: ADME, organism-based; settings: human, read-out: Drug uptake; summary of the method: as §1
[4] = Biodistribution in muscle of iv dosed Sprague-Dawley rat after 18 hrs; type: ADME, organism-based, Muscle tissue; settings: read-out: Drug uptake; summary of the method: as §2
[5] = Ratio of drug uptake in prostate to blood in iv dosed Sprague-Dawley rat after 1 hr; type: ADME, organism-based, Prostate gland
Summary of the method: (§3)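 Castrated male Sprague-Dawley rats were dosed iv (tail vein) with 4 µCi 76Br-tracer in 10% ethanol-saline and killed at 1 h, five per group. Tissues were weighed and counted and %ID/g calculated against dose standards. Ratios are prostate %ID/g over blood or muscle %ID/g.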

[6] = Biodistribution in kidney of iv dosed CWR22 tumor bearing mouse after 60 min; type: ADME, organism-based; settings: human, read-out: Drug uptake
[7] = Biodistribution in prostate of iv dosed CWR22 tumor bearing mouse after 60 min; type: ADME, organism-based, Prostate gland; settings: human, read-out: Drug uptake
[8] = Biodistribution in kidney of iv dosed Sprague-Dawley rat after 18 hrs; type: ADME, organism-based; settings: read-out: Drug uptake; summary of the method: as §2
Blood [9] = assay: Biodistribution in blood of iv dosed testis-intact Sprague-Dawley rat after 1 hr block; type: ADME, organism-based; settings: in vivo; summary of the method: as §2
[10] = Biodistribution in bone of iv dosed Sprague-Dawley rat after 1 hr; type: ADME, organism-based, Bone element; settings: read-out: Drug uptake; summary of the method: as §2
Muscle tissue [11] = assay: Biodistribution in muscle of iv dosed testis-intact Sprague-Dawley rat after 18 hrs block; type: ADME, organism-based; settings: in vivo; summary of the method: as §2
[12] = Biodistribution in kidney of iv dosed Sprague-Dawley rat after 1 hr; type: ADME, organism-based; settings: read-out: Drug uptake; summary of the method: as §2
[13] = Biodistribution in kidney of iv dosed CWR22 tumor bearing mouse with 17alpha-methyltestosterone-induced androgen block after 90 min; type: ADME, organism-based; settings: human, in vivo, 1.5 h; summary of the method: as §1
Muscle tissue [14] = assay: Biodistribution in muscle of iv dosed testis-intact Sprague-Dawley rat after 1 hr block; type: ADME, organism-based; settings: in vivo; summary of the method: as §2
[15] = Biodistribution in bone of iv dosed Sprague-Dawley rat after 18 hrs; type: ADME, organism-based, Bone element; settings: read-out: Drug uptake; summary of the method: as §2
[16] = Biodistribution in kidney of iv dosed CWR22 tumor bearing mouse after 30 min; type: ADME, organism-based; settings: human, read-out: Drug uptake; summary of the method: as §1
[17] = Biodistribution in tumor of iv dosed CWR22 tumor bearing mouse after 30 min; type: ADME, organism-based; settings: human, read-out: Drug uptake; summary of the method: as §1
Prostate gland [18] = assay: Biodistribution in prostate of iv dosed testis-intact Sprague-Dawley rat after 1 hr block; type: ADME, organism-based; settings: in vivo; summary of the method: as §2
Kidney [19] = assay: Biodistribution in kidney of iv dosed testis-intact Sprague-Dawley rat after 18 hrs block; type: ADME, organism-based; settings: in vivo; summary of the method: as §2
[20] = Ratio of drug uptake in prostate to muscle in iv dosed Sprague-Dawley rat after 1 hr; type: ADME, organism-based, Prostate gland; settings: in vivo; summary of the method: as §3
Prostate gland [21] = assay: Biodistribution in prostate of iv dosed testis-intact Sprague-Dawley rat after 18 hrs block; type: ADME, organism-based; settings: in vivo; summary of the method: as §2
[22] = Biodistribution in liver of iv dosed CWR22 tumor bearing mouse after 30 min; type: ADME, organism-based; settings: human, read-out: Drug uptake; summary of the method: as §1
[23] = Biodistribution in liver of iv dosed Sprague-Dawley rat after 18 hrs; type: ADME, organism-based; settings: read-out: Drug uptake; summary of the method: as §2
Blood [24] = assay: Biodistribution in blood of iv dosed testis-intact Sprague-Dawley rat after 18 hrs block; type: ADME, organism-based; settings: in vivo; summary of the method: as §2
Kidney [25] = assay: Biodistribution in kidney of iv dosed testis-intact Sprague-Dawley rat after 1 hr block; type: ADME, organism-based; settings: in vivo; summary of the method: as §2
[26] = Biodistribution in liver of iv dosed Sprague-Dawley rat after 1 hr; type: ADME, organism-based; settings: read-out: Drug uptake; summary of the method: as §2
[27] = Biodistribution in prostate of iv dosed CWR22 tumor bearing mouse after 30 min; type: ADME, organism-based, Prostate gland; settings: human, read-out: Drug uptake; summary of the method: as §1
[28] = Biodistribution in muscle of iv dosed Sprague-Dawley rat after 1 hr; type: ADME, organism-based, Muscle tissue; settings: read-out: Drug uptake; summary of the method: as §2
Bone [29] = assay: Biodistribution in bone of iv dosed testis-intact Sprague-Dawley rat after 1 hr block; type: ADME, organism-based, Bone element; settings: in vivo; summary of the method: as §2
[30] = Biodistribution in blood of iv dosed CWR22 tumor bearing mouse after 30 min; type: ADME, organism-based; settings: human, read-out: Drug uptake; summary of the method: as §1
[31] = Biodistribution in blood of iv dosed Sprague-Dawley rat after 18 hrs; type: ADME, organism-based; settings: read-out: Drug uptake; summary of the method: as §2
Bone [32] = assay: Biodistribution in bone of iv dosed testis-intact Sprague-Dawley rat after 18 hrs block; type: ADME, organism-based, Bone element; settings: in vivo; summary of the method: as §2
[33] = Biodistribution in liver of iv dosed testis-intact Sprague-Dawley rat after 1 hr block; type: ADME, organism-based; settings: male, read-out: Drug uptake; summary of the method: as §2
[34] = Biodistribution in prostate of iv dosed Sprague-Dawley rat after 1 hr; type: ADME, organism-based, Prostate gland; settings: read-out: Drug uptake; summary of the method: as §2
[35] = Biodistribution in liver of iv dosed CWR22 tumor bearing mouse after 60 min; type: ADME, organism-based; settings: human, read-out: Drug uptake
[36] = Biodistribution in blood of iv dosed CWR22 tumor bearing mouse with 17alpha-methyltestosterone-induced androgen block after 90 min; type: ADME, organism-based; settings: human, read-out: Drug uptake; summary of the method: as §1
[37] = Biodistribution in muscle of iv dosed CWR22 tumor bearing mouse after 30 min; type: ADME, organism-based, Muscle tissue; settings: human, read-out: Drug uptake; summary of the method: as §1
[38] = Biodistribution in blood of iv dosed Sprague-Dawley rat after 1 hr; type: ADME, organism-based; settings: read-out: Drug uptake; summary of the method: as §2
[39] = Biodistribution in tumor of iv dosed CWR22 tumor bearing mouse with 17alpha-methyltestosterone-induced androgen block after 90 min; type: ADME, organism-based; settings: human, in vivo, 1.5 h; summary of the method: as §1
[40] = Biodistribution in muscle of iv dosed CWR22 tumor bearing mouse after 60 min; type: ADME, organism-based, Muscle tissue; settings: human, read-out: Drug uptake
[41] = Biodistribution in liver of iv dosed CWR22 tumor bearing mouse with 17alpha-methyltestosterone-induced androgen block after 90 min; type: ADME, organism-based; settings: human, in vivo, 1.5 h; summary of the method: as §1
[42] = Biodistribution in blood of iv dosed CWR22 tumor bearing mouse after 60 min; type: ADME, organism-based; settings: human, in vivo, 1 h
[43] = Biodistribution in tumor of iv dosed CWR22 tumor bearing mouse after 60 min; type: ADME, organism-based; settings: human, read-out: Drug uptake
Androgen receptor = molecular target: T1, Androgen receptor (Rattus norvegicus, UniProt P15207); assay: Binding affinity to rat AR
T1 sequence (P15207 whole entry): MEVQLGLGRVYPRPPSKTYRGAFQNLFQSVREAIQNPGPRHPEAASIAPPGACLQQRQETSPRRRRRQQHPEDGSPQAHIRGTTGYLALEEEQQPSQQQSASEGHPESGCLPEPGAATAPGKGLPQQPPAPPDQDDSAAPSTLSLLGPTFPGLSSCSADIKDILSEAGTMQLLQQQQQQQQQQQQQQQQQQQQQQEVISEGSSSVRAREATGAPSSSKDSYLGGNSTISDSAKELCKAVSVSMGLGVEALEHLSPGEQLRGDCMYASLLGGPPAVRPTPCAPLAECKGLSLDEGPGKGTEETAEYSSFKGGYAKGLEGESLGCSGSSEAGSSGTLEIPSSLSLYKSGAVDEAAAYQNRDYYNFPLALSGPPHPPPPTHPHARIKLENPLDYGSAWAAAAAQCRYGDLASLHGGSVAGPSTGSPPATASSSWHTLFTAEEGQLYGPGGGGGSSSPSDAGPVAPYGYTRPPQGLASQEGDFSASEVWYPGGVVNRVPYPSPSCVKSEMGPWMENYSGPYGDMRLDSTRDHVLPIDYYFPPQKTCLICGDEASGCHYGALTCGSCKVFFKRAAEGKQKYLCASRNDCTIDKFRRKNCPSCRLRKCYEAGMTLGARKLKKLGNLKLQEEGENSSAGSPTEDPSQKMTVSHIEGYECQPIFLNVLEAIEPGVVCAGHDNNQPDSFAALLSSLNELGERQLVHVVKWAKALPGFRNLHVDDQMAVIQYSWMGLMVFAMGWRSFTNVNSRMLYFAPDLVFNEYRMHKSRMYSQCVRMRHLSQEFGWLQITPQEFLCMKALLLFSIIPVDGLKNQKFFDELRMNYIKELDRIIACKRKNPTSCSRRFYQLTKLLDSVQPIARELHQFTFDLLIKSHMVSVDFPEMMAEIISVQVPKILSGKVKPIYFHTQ

With `CC(O)(CS(=O)(=O)c1ccc([76Br])cc1)C(=O)Nc1ccc(C#N)c(C(F)(F)F)c1` (stereo not given) the tissue uptake at 1.5 h [1] was 3.4 %ID/g, the Drug uptake (Liver) was 0.36 % ID/g and the tissue uptake at 18 h [2] was 0.27 %ID/g. For the same molecule, the tissue uptake at 1.5 h [3] was 2.8 %ID/g, the tissue uptake at 18 h [4] was 0.15 %ID/g and the Kp at 1 h [5] was 1.8. For the same molecule, the tissue uptake at 1 h [6] was 7.8 %ID/g, the tissue uptake at 1 h [7] was 2.8 %ID/g and the tissue uptake at 18 h [8] was 0.36 %ID/g. The Drug uptake (Blood [9]) was 0.62 % ID/g, the tissue uptake at 1 h [10] was 0.28 %ID/g and the Drug uptake (Muscle tissue [11]) was 0.11 % ID/g. The tissue uptake at 1 h [12] was 1 %ID/g, the Drug uptake [13] was 7.6 % ID/g and the Drug uptake (Muscle tissue [14]) was 0.38 % ID/g. For the same molecule, the tissue uptake at 18 h [15] was 0.13 %ID/g, the tissue uptake at 0.5 h [16] was 7.2 %ID/g and the tissue uptake at 0.5 h [17] was 2.5 %ID/g. For the same molecule, the Drug uptake (Prostate gland [18]) was 0.68 % ID/g, the Drug uptake (Kidney [19]) was 0.26 % ID/g and the Ratio [20] was 2.9. For the same molecule, the Drug uptake (Prostate gland [21]) was 0.22 % ID/g, the tissue uptake at 0.5 h [22] was 15 %ID/g and the tissue uptake at 18 h [23] was 0.56 %ID/g. For the same molecule, the Drug uptake (Blood [24]) was 0.29 % ID/g, the Drug uptake (Kidney [25]) was 1 % ID/g and the tissue uptake at 1 h [26] was 2.1 %ID/g. The tissue uptake at 0.5 h [27] was 2.2 %ID/g, the tissue uptake at 1 h [28] was 0.34 %ID/g and the Drug uptake (Bone [29]) was 0.31 % ID/g. The tissue uptake at 0.5 h [30] was 2.7 %ID/g, the tissue uptake at 18 h [31] was 0.34 %ID/g and the Drug uptake (Bone [32]) was 0.12 % ID/g. For the same molecule, the tissue uptake at 1 h [33] was 2.5 %ID/g, the tissue uptake at 1 h [34] was 1 %ID/g and the tissue uptake at 1 h [35] was 18 %ID/g. It also gave a tissue uptake at 1.5 h [36] of 3 %ID/g, a tissue uptake at 0.5 h [37] of 2.5 %ID/g and a tissue uptake at 1 h [38] of 0.56 %ID/g. The Drug uptake [39] was 4.5 % ID/g, the tissue uptake at 1 h [40] was 2.9 %ID/g and the Drug uptake [41] was 14 % ID/g. It also gave a Drug uptake [42] of 3.5 % ID/g and a tissue uptake at 1 h [43] of 3.8 %ID/g.

In the case of `CC(O)(CS(=O)(=O)c1ccc(Br)cc1)C(=O)Nc1ccc(C#N)c(C(F)(F)F)c1` (stereo not given), the Kd (Androgen receptor) is reported as 110 nM.
